Assay results published in ChEMBL document CHEMBL4480412, “Deleting a Chromatin Remodeling Gene Increases the Diversity of Secondary Metabolites Produced by Colletotrichum higginsianum” (2019).
Values after ≈ are worked out from the molar mass of the structure shown.

Columns and labels:
Escherichia coli = test: Antibacterial activity against Escherichia coli ATCC 25922 by broth microdilution method; format: functional
Outline: (§1)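 Broth microdilution run to CLSI guidelines; read-out is minimal inhibitory concentration (MIC). Chloramphenicol used as reference antibacterial.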

Botrytis cinerea = test: Antifungal activity against Botrytis cinerea B05.10 by EUCAST method; format: functional
Outline: (§2)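 Susceptibility testing by the EUCAST method; read-out is minimal inhibitory concentration (MIC). Amphotericin B used as reference antifungal.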

Homo sapiens [1] = species: Homo sapiens; test: Inhibition of hyaluronidase (unknown origin) at 200 uM relative to control
Aspergillus ochraceus = test: Antifungal activity against Aspergillus ochraceus ATCC 1009 by EUCAST method; format: functional; outline: as §2
[2] = target: Collagenase (Homo sapiens) (UniProt P08253+P14780+P22894+P45452+P03956); test: Inhibition of collagenase (unknown origin) at 200 uM relative to control; format: protein assay
Homo sapiens [3] = species: Homo sapiens; test: Inhibition of elastase (unknown origin) at 200 uM relative to control
Micrococcus luteus = test: Antibacterial activity against Micrococcus luteus ATCC 10240 by broth microdilution method; format: functional; outline: as §1
[4] = target: T1, Tyrosinase (Homo sapiens) (UniProt P14679); test: Inhibition of tyrosinase (unknown origin) at 200 uM relative to control
T1 sequence (whole entry): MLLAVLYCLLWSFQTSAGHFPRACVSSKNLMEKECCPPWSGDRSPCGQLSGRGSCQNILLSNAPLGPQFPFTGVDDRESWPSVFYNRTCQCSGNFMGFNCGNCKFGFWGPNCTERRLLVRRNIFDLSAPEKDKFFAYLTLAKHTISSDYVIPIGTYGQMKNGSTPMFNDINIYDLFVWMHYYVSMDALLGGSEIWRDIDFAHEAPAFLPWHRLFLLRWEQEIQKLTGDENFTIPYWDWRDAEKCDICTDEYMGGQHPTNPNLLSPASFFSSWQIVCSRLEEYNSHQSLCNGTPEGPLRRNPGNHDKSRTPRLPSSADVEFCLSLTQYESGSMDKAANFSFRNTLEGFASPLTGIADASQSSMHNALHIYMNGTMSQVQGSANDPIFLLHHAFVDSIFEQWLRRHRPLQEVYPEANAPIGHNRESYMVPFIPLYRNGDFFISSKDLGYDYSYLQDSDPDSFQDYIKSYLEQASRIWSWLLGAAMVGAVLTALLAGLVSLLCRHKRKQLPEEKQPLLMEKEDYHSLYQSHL

[5] = Antioxidant activity assessed as DPPH radical scavenging activity at 200 uM; format: functional
Bacillus spizizenii = test: Antibacterial activity against Bacillus subtilis ATCC 6633 by broth microdilution method; format: functional; outline: as §1
Rhizopus arrhizus = test: Antifungal activity against Rhizopus oryzae ATCC 11145 by EUCAST method; format: functional; outline: as §2

Compound	MIC (Escherichia coli) [µM]	MIC (Botrytis cinerea) [µM]	inhibition (Homo sapiens [1]) [%]	MIC (Aspergillus ochraceus) [µM]	inhibition [2] [%]	inhibition (Homo sapiens [3]) [%]	MIC (Micrococcus luteus) [µM]	inhibition [4] [%]	MIC (Bacillus spizizenii) [µM]	MIC (Rhizopus arrhizus) [µM]	inhibition [5] [%]
CC(C)=CCc1c(O)cc(C)c(C(=O)O)c1O	> 225	> 225	< 20	> 225	< 20	< 20	> 225	< 20	> 225	> 225	< 20
C[C@@H]1[C@H](O)[C@@H](C)/C=C/C=C/C=C/C=C/C=C/C=C/C=C/[C@H](O[C@@H]2O[C@H](C)[C@@H](O)[C@H](N)[C@@H]2O)C[C@@H]2O[C@](O)(C[C@@H](O)C[C@@H](O)[C@H](O)CC[C@@H](O)C[C@@H](O)CC(=O)O[C@H]1C)C[C@H](O)[C@H]2C(=O)O [AMPHOTERICIN B]	–	2 (≈ 1.85 µg/mL)	–	2 (≈ 1.85 µg/mL)	–	–	–	–	–	2 (≈ 1.85 µg/mL)	–
C=C1CC[C@@H]2[C@](C)(CC[C@H]3O[C@@H](C(C)(C)O)CC[C@@]23C)[C@@H]1Cc1c(O)c(C)c(C)oc1=O	> 225	> 225	< 20	> 225	< 20	< 20	> 225	< 20	> 225	> 225	< 20
C=C1CC[C@@H]2[C@](C)(CC[C@H]3O[C@H](C(C)(C)O)CC[C@@]23C)[C@@H]1Cc1c(O)c(C)c(C)oc1=O	> 225	> 225	< 20	> 225	< 20	< 20	> 225	< 20	> 225	> 225	< 20
CC(C)=CCc1c(O)cc(C)c(C=O)c1O	> 225	> 225	< 20	> 225	< 20	< 20	> 225	< 20	> 225	> 225	< 20

Now from value to compound, other results behind:

MIC (Escherichia coli) [µM]	MIC (Botrytis cinerea) [µM]	inhibition (Homo sapiens [1]) [%]	MIC (Aspergillus ochraceus) [µM]	inhibition [2] [%]	inhibition (Homo sapiens [3]) [%]	MIC (Micrococcus luteus) [µM]	inhibition [4] [%]	MIC (Bacillus spizizenii) [µM]	MIC (Rhizopus arrhizus) [µM]	Compound	inhibition [5] [%]
> 225	> 225	< 20	> 225	< 20	< 20	> 225	< 20	> 225	> 225	CO[C@@H]1[C@@H](O)[C@H](O)[C@H](OC(=O)C2=CC[C@H](C(C)C)[C@H]3C=C(C)CC[C@@H]23)[C@H](OC)[C@H]1O	< 20
10 (≈ 3.23 µg/mL)	–	–	–	–	–	10 (≈ 3.23 µg/mL)	–	10 (≈ 3.23 µg/mL)	–	O=C(N[C@H](CO)[C@H](O)c1ccc([N+](=O)[O-])cc1)C(Cl)Cl [CHLORAMPHENICOL]	–
